ChEMBL document CHEMBL1143394, “Benzopyridooxathiazepine derivatives as novel potent antimitotic agents” (Bioorg Med Chem, 2009)

What was measured:
L1210 [1] = assay: Cytotoxicity against mouse L1210 cells after 48 hrs by MTT assay; format: functional, cell-based; conditions: L1210, 48 h
How it was run: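 Murine L1210 cells in RPMI 1640 with 10% FCS, glutamine, antibiotics and HEPES pH 7.4, exposed 48 h to graded concentrations. MTT added for 4 h at 37 °C, formazan dissolved in DMSO, OD 540 nm. IC50 (50% OD reduction vs untreated controls) by linear regression on linear zone of dose–response; triplicate.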

[2] = Inhibition of tubulin polymerization
[3] = Cytotoxicity against adriamycin-resistant human KB-A1 cells after 96 hrs by MTA assay; format: functional
How it was run: (§1)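 Adherent DU145, HT29, A549, KB 3-1 and KB-A1 cells grown in RPMI 1640 with 10% FCS, 2 mM glutamine, antibiotics and HEPES pH 7.4. Seeded, grown 2 days, then exposed to compound 96 h (about 4 doubling times). MTT added for 4 h at 37 °C, formazan dissolved in DMSO, read at 540 nm. IC50 from linear regression on linear part of dose–response; triplicate.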

P388 [4] = assay: Antitumor activity against mouse P388 cells xenografted in B6D2F1 mouse assessed as survivality at 100 mg/kg, iv; format: functional
How it was run: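 P388 murine leukemia cells inoculated intraperitoneally (10⁶ cells/mouse) into B6D2F1 mice on day 0. Single intravenous dose given on day 1. Readout is percent T/C: median survival time of treated mice divided by median survival time of controls, ×100.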

P388 [5] = assay: Antitumor activity against mouse P388 cells xenografted in B6D2F1 mouse at 50 to 100 mg/kg, ip relative to control; format: functional; conditions: dose mg/kg 50-100; route intraperitoneal
How it was run: (§2)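 P388 leukaemia cells inoculated ip at 10⁶ cells/mouse into B6D2F1 mice on day 0; compound given once ip or iv on day 1. Result expressed as % T/C = median survival time of treated over untreated controls ×100.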

[6] = Metabolic stability in human liver microsomes assessed as bioavailability; format: ADME, Microsome; conditions: read-out: Metabolic Bioavailability
DU-145 = assay: Cytotoxicity against human DU145 cells after 96 hrs by MTA assay; format: functional; how it was run: as §1
A549 = assay: Cytotoxicity against human A549 cells after 96 hrs by MTA assay; format: functional; how it was run: as §1
P388 [7] = assay: Antitumor activity against mouse P388 cells xenografted in B6D2F1 mouse at 100 mg/kg, iv relative to control; format: functional; how it was run: as §2
L1210 [8] = assay: Cell cycle arrest in mouse L1210 cells assessed as accumulation at S phase at 25 nM after 21 hrs by flow cytometry using propidium iodide staining; format: functional
How it was run: (§3)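 L1210 cells exposed to compound for 21 h (two doubling times), fixed in 70% ethanol, washed, stained 30 min at 20 °C in D-PBS with RNAse and propidium iodide; 10⁴ cells per sample analysed by flow cytometry for G1, S, G2+M and 8N (tetraploid) fractions.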

L1210 [9] = assay: Cell cycle arrest in mouse L1210 cells assessed as accumulation at G2/M phase at 25 nM after 21 hrs by flow cytometry using propidium iodide staining; format: functional; how it was run: as §3
HT-29 = assay: Cytotoxicity against human HT29 cells after 96 hrs by MTA assay; format: functional; how it was run: as §1
[10] = Cytotoxicity against human KB-3-1 cells after 96 hrs by MTA assay; format: functional; how it was run: as §1
[11] = Metabolic stability in mouse liver microsomes assessed as bioavailability; format: ADME, Microsome; conditions: read-out: Metabolic Bioavailability
L1210 [12] = assay: Cell cycle arrest in mouse L1210 cells assessed as accumulation of tetraploid cells at 25 nM after 21 hrs by flow cytometry using propidium iodide staining; format: functional; how it was run: as §3
P388 [13] = assay: Antitumor activity against mouse P388 cells xenografted in B6D2F1 mouse assessed as survivality at 50 to 100 mg/kg, ip; format: functional; conditions: dose mg/kg 50-100, route intraperitoneal
L1210 [14] = assay: Cell cycle arrest in mouse L1210 cells assessed as accumulation at G1 phase at 25 nM after 21 hrs by flow cytometry using propidium iodide staining; format: functional; how it was run: as §3
L1210 [15] = assay: Cell cycle arrest in mouse L1210 cells assessed as accumulation at G1 phase at 200 nM after 21 hrs by flow cytometry using propidium iodide staining; format: functional; how it was run: as §3
L1210 [16] = assay: Cell cycle arrest in mouse L1210 cells assessed as accumulation at S phase at 200 nM after 21 hrs by flow cytometry using propidium iodide staining; format: functional; how it was run: as §3
L1210 [17] = assay: Cell cycle arrest in mouse L1210 cells assessed as accumulation of tetraploid cells at 200 nM after 21 hrs by flow cytometry using propidium iodide staining; format: functional; how it was run: as §3
L1210 [18] = assay: Cell cycle arrest in mouse L1210 cells assessed as accumulation at G2/M phase at 200 nM after 21 hrs by flow cytometry using propidium iodide staining; format: functional; how it was run: as §3
L1210 [19] = assay: Cell cycle arrest in mouse L1210 cells assessed as accumulation at G1 phase at 50 nM after 21 hrs by flow cytometry using propidium iodide staining; format: functional; how it was run: as §3
L1210 [20] = assay: Cell cycle arrest in mouse L1210 cells assessed as accumulation of tetraploid cells at 50 nM after 21 hrs by flow cytometry using propidium iodide staining; format: functional; how it was run: as §3
L1210 [21] = assay: Cell cycle arrest in mouse L1210 cells assessed as accumulation at S phase at 50 nM after 21 hrs by flow cytometry using propidium iodide staining; format: functional; how it was run: as §3
L1210 [22] = assay: Cell cycle arrest in mouse L1210 cells assessed as accumulation at G2/M phase at 50 nM after 21 hrs by flow cytometry using propidium iodide staining; format: functional; how it was run: as §3
L1210 [23] = assay: Cell cycle arrest in mouse L1210 cells assessed as accumulation at S phase at 100 nM after 21 hrs by flow cytometry using propidium iodide staining; format: functional; how it was run: as §3
L1210 [24] = assay: Cell cycle arrest in mouse L1210 cells assessed as accumulation of tetraploid cells at 100 nM after 21 hrs by flow cytometry using propidium iodide staining; format: functional; how it was run: as §3
L1210 [25] = assay: Cell cycle arrest in mouse L1210 cells assessed as accumulation at G1 phase at 100 nM after 21 hrs by flow cytometry using propidium iodide staining; format: functional; how it was run: as §3
L1210 [26] = assay: Cell cycle arrest in mouse L1210 cells assessed as accumulation at G2/M phase at 100 nM after 21 hrs by flow cytometry using propidium iodide staining; format: functional; how it was run: as §3

Question: For `O=S1(=O)Oc2ccccc2N=C2C1=CC=CN2CCc1ccc(OCc2ccccc2)cc1`, which IC50 (L1210 [1]) is on record?
Answer: The IC50 was greater than 100 µM.

Question: Which INH [2] does the source give for `COc1ccc(CCN2C=CC=C3C2=Nc2ccccc2OS3(=O)=O)cc1` here?
Answer: The INH was 2.2 µM.

Question: What about the Activity [3] of the same molecule?
Answer: Its Activity is 13.2 nM.

Question: What about the Activity (P388 [4]) of the same molecule?
Answer: Its Activity is 41%.

Question: What about the T/C (P388 [5]) of the same molecule?
Answer: Its T/C is 161%.

Question: What about the bioavailability [6] of the same molecule?
Answer: The bioavailability was less than 12%.

Question: What about the Activity (DU-145) of the same molecule?
Answer: Its Activity is 17 nM.

Question: What about the Activity (A549) of the same molecule?
Answer: Its Activity is 11.5 nM.

Question: What about the T/C (P388 [7]) of the same molecule?
Answer: Its T/C is 141%.

Question: And the Activity (L1210 [8])?
Answer: The Activity was 3%.

Question: And the Activity (L1210 [9])?
Answer: Its Activity is 25%.

Question: What about the Activity (HT-29) of the same molecule?
Answer: Its Activity is 10 nM.

Question: And the Activity [10]?
Answer: Its Activity is 16 nM.

Question: And the bioavailability [11]?
Answer: The bioavailability was less than 12%.

Question: And the Activity (L1210 [12])?
Answer: Its Activity is 60%.

Question: What about the Activity (P388 [13]) of the same molecule?
Answer: Its Activity is 61%.

Question: What about the Activity (L1210 [14]) of the same molecule?
Answer: The Activity was 4%.

Question: And the IC50 (L1210 [1])?
Answer: Its IC50 is 0.0095 µM.

Question: With `COc1cc(CCN2C=CC=C3C2=Nc2ccccc2OS3(=O)=O)cc(OC)c1OC` as the molecule, how does the IC50 (L1210 [1]) read?
Answer: Its IC50 is 27.7 µM.

Question: Which results are given for `COc1ccc(CCN2C=CC=C3C2=Nc2cc(OC)ccc2OS3(=O)=O)cc1`?
Answer: Activity (L1210 [15]): 8%; Activity (DU-145): 116 nM; Activity (A549): 99.1 nM; Activity (L1210 [16]): 11%; Activity (L1210 [17]): 59%; Activity (L1210 [18]): 22%; IC50 (L1210 [1]): 0.043 µM

Question: Which IC50 (L1210 [1]) does the source give for `COc1ccc(CCCN2C=CC=C3C2=Nc2ccccc2OS3(=O)=O)cc1` here?
Answer: The IC50 was 8.6 µM.

Question: Which IC50 (L1210 [1]) does the source give for `O=S1(=O)Oc2ccccc2N=C2C1=CC=CN2CCc1ccc(O)cc1` here?
Answer: Its IC50 is 0.6 µM.

Question: With `COc1ccc(CCN2c3cc(C)ccc3OS(=O)(=O)c3cccnc32)cc1` as the molecule, how does the IC50 (L1210 [1]) read?
Answer: Its IC50 is 22.5 µM.

Question: Which IC50 (L1210 [1]) does the source give for `COc1cccc(CCN2C=CC=C3C2=Nc2ccccc2OS3(=O)=O)c1` here?
Answer: The IC50 was 0.8 µM.

Question: With `COc1ccc(CCN2C=CC=C3C2=Nc2cc(Cl)ccc2OS3(=O)=O)cc1` as the molecule, how does the Activity (L1210 [19]) read?
Answer: The Activity was 3%.

Question: And the Activity (L1210 [20])?
Answer: Its Activity is 65%.

Question: What about the Activity (L1210 [21]) of the same molecule?
Answer: The Activity was 3%.

Question: And the Activity (DU-145)?
Answer: The Activity was 42.3 nM.

Question: What about the Activity (HT-29) of the same molecule?
Answer: Its Activity is 27.1 nM.

Question: What about the Activity (L1210 [22]) of the same molecule?
Answer: Its Activity is 29%.

Question: And the IC50 (L1210 [1])?
Answer: The IC50 was 0.027 µM.

Question: For `COc1ccccc1CCN1C=CC=C2C1=Nc1ccccc1OS2(=O)=O`, which IC50 (L1210 [1]) is on record?
Answer: Its IC50 is 14.8 µM.

Question: For `O=S1(=O)Oc2ccccc2N=C2C1=CC=CN2CCc1cccc2ccccc12`, which IC50 (L1210 [1]) is on record?
Answer: The IC50 was 9.6 µM.

Question: With `COc1cc([C@@H]2c3cc4c(cc3C[C@H]3COC(=O)[C@@H]32)OCO4)cc(OC)c1OC` as the molecule, how does the INH [2] read?
Answer: Its INH is 2.4 µM.

Question: With `COc1ccc(CCCN2c3ccccc3OS(=O)(=O)c3cccnc32)cc1` as the molecule, how does the IC50 (L1210 [1]) read?
Answer: The IC50 was 15.4 µM.

Question: With `COc1ccc(CN2C=CC=C3C2=Nc2ccccc2OS3(=O)=O)cc1` as the molecule, how does the IC50 (L1210 [1]) read?
Answer: Its IC50 is 3.2 µM.

Question: Which IC50 (L1210 [1]) does the source give for `COc1ccc(CN2c3ccccc3OS(=O)(=O)c3cccnc32)cc1` here?
Answer: Its IC50 is 0.77 µM.

Question: Which IC50 (L1210 [1]) does the source give for `O=S1(=O)Oc2ccccc2N=C2C1=CC=CN2CCc1ccc(-c2ccccc2)cc1` here?
Answer: Its IC50 is 5 µM.

Question: With `COc1ccccc1CCN1c2ccccc2OS(=O)(=O)c2cccnc21` as the molecule, how does the IC50 (L1210 [1]) read?
Answer: Its IC50 is greater than 10 µM.

Question: With `COc1ccc(CCN2c3ccccc3OS(=O)(=O)c3cccnc32)cc1` as the molecule, how does the IC50 (L1210 [1]) read?
Answer: The IC50 was 26.5 µM.

Question: Which IC50 (L1210 [1]) does the source give for `COc1cc(CCN2c3ccccc3OS(=O)(=O)c3cccnc32)cc(OC)c1OC` here?
Answer: Its IC50 is 36.8 µM.

Question: With `COc1ccc(CCN2C=CC=C3C2=Nc2ccccc2NS3(=O)=O)cc1` as the molecule, how does the IC50 (L1210 [1]) read?
Answer: Its IC50 is 0.3 µM.

Question: For `COc1ccc(CCN2C=CC=C3C2=Nc2cc(C)ccc2OS3(=O)=O)cc1`, which Activity (L1210 [23]) is on record?
Answer: The Activity was 3%.

Question: And the Activity (L1210 [24])?
Answer: Its Activity is 75%.

Question: What about the Activity (HT-29) of the same molecule?
Answer: The Activity was 50.2 nM.

Question: What about the Activity (L1210 [25]) of the same molecule?
Answer: Its Activity is 4%.

Question: And the Activity (L1210 [26])?
Answer: Its Activity is 17%.

Question: And the IC50 (L1210 [1])?
Answer: Its IC50 is 0.037 µM.

Question: For `COc1ccc(CCN2c3cc(OC)ccc3OS(=O)(=O)c3cccnc32)cc1`, which IC50 (L1210 [1]) is on record?
Answer: Its IC50 is 11.2 µM.

Question: With `O=S1(=O)Oc2ccccc2N(CCc2cccc3ccccc23)c2ncccc21` as the molecule, how does the IC50 (L1210 [1]) read?
Answer: Its IC50 is greater than 100 µM.
